Consider five molecules from ChEMBL document CHEMBL5042537, “Synthesis and Characterization of 5-(2-Fluoro-4-[11C]methoxyphenyl)-2,2-dimethyl-3,4-dihydro-2H-pyrano[2,3-b]pyridine-7-carboxamide as a PET Imaging Ligand for Metabotropic Glutamate Receptor 2” (J Med Chem, 2022).

A short description of data set [1]: Drug uptake in Sprague-Dawley rat brain hypothalamus mGlr2 rich region by CT scan. To be noted: in vivo. Format: ADME, tissue-based. An outline of the steps:
(§1)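 Male Sprague–Dawley rats (285–421 g) under isoflurane received [11C] tracer (63.0–87.3 MBq) iv via tail vein, followed by 60 min dynamic PET with CT for attenuation correction. Blockers were given iv 1 or 20 min before tracer, at 0.5 mg/kg (10% ethanol/5% Tween-80/saline) or 0.2 mg/kg (10% DMSO/5% Tween-20/PBS). Regional accumulation was taken over 2–30 min and compared with baseline scans.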

Data set [2] can be described thus: Drug uptake in Sprague-Dawley rat brain […] rich region assessed as decrease in drug accumulation pretreated with 4-(8-bromo-2-oxo-2,3-dihydro-1H-benzo[b][1,4]diazepin-4-yl)picolinonitrile at 0.2 mg/kg, iv for 1 min before administration of tracer injection by CT scan. The following applies: in vivo. Format: ADME, organism-based. The method in brief: as §1

Data set [3] is described as follows: Drug uptake in Sprague-Dawley rat brain cerebellum mGlr2 rich region by CT scan. Format: ADME, tissue-based. To be noted: in vivo. An outline of the steps:
as §1

Data set [4] in a line: Drug uptake in Sprague-Dawley rat brain striatum mGlr2 rich region by CT scan. It is filed as ADME, tissue-based. The following applies: in vivo. An outline of the steps: as §1
A short description of data set [5]: Drug uptake in Sprague-Dawley rat brain striatum mGlr2 rich region assessed as decrease in drug accumulation pretreated with 4-(4-fluorophenyl)-5-((1-methyl-1H-pyrazol-3-yl)methoxy)picolinamide at 0.5 mg/kg, iv for 1 min before administration of tracer injection by CT scan. Format: ADME, organism-based. The following applies: in vivo, pooled result: one value given for 4 cell lines, strains, targets or settings. An outline of the steps: as §1

Data set [6] can be described thus: Drug uptake in Sprague-Dawley rat brain cerebellum mGlr2 rich region assessed as decrease in drug accumulation pretreated with 4-(8-bromo-2-oxo-2,3-dihydro-1H-benzo[b][1,4]diazepin-4-yl)picolinonitrile at 0.2 mg/kg, iv for 1 min before administration of tracer injection by CT scan. Format: ADME, organism-based. The following applies: in vivo. An outline of the steps:
as §1

A short description of data set [7]: Drug uptake in Sprague-Dawley rat brain hypothalamus mGlr2 rich region assessed as decrease in drug accumulation pretreated with 4-(8-bromo-2-oxo-2,3-dihydro-1H-benzo[b][1,4]diazepin-4-yl)picolinonitrile at 0.2 mg/kg, iv for 1 min before administration of tracer injection by CT scan. It is filed as ADME, organism-based. To be noted: in vivo. An outline of the steps:
as §1

Data set [8] is described as follows: Drug metabolism in Cynomolgus monkey plasma assessed as parent compound remaining pretreated with 4-(4-fluorophenyl)-5-((1-methyl-1H-pyrazol-3-yl)methoxy)picolinamide at 1 mg/kg, iv for 20 mins before administration of tracer injection measured after 30 mins by CT scan. It is filed as ADME, organism-based, Macaca fascicularis. The following applies: read-out: Stability. An outline of the steps:
(§2)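 Cynomolgus monkey (female, 5.0 kg) given tracer as a 3 min iv infusion, with blocker 1.0 mg/kg iv 20 min before. Plasma samples from 5–120 min were analysed by automated column-switching radioHPLC (capture column, then C18 with acetonitrile:0.1 M ammonium formate 45:55, 0.1% TFA). Eluate was collected in 1 min fractions and gamma-counted to give percent parent.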

The nature of data set [9]: Drug uptake in Sprague-Dawley rat brain thalamus mGlr2 rich region assessed as decrease in drug accumulation pretreated with 4-(8-bromo-2-oxo-2,3-dihydro-1H-benzo[b][1,4]diazepin-4-yl)picolinonitrile at 0.2 mg/kg, iv for 1 min before administration of tracer injection by CT scan. Format: ADME, organism-based. The following applies: in vivo. The method in brief:
as §1

Data set [10] can be described thus: Drug metabolism in Cynomolgus monkey plasma assessed as retention time of metabolite by measuring pretreated with 4-(4-fluorophenyl)-5-((1-methyl-1H-pyrazol-3-yl)methoxy)picolinamide at 1 mg/kg, iv for 20 min before administration of tracer injection by CT scan. It is filed as ADME, organism-based, Macaca fascicularis. The following applies: in vivo. An outline of the steps: as §2

Data set [11] is described as follows: Drug uptake in Sprague-Dawley rat brain thalamus mGlr2 rich region assessed as decrease in drug accumulation pretreated with 4-(4-fluorophenyl)-5-((1-methyl-1H-pyrazol-3-yl)methoxy)picolinamide at 0.5 mg/kg, iv for 1 min before administration of tracer injection by CT scan. Format: ADME, organism-based. To be noted: in vivo. The method in brief:
as §1

The nature of data set [12]: Drug uptake in Sprague-Dawley rat brain thalamus mGlr2 rich region by CT scan. It is filed as ADME, tissue-based. The following applies: in vivo. The method in brief: as §1
Data set [13] is described as follows: Drug uptake in Sprague-Dawley rat brain cortex mGlr2 rich region by CT scan. To be noted: in vivo. Format: ADME, tissue-based. An outline of the steps:
as §1

Data set [14] in a line: Drug uptake in Sprague-Dawley rat brain hippocampus mGlr2 rich region assessed as decrease in drug accumulation pretreated with 4-(8-bromo-2-oxo-2,3-dihydro-1H-benzo[b][1,4]diazepin-4-yl)picolinonitrile at 0.2 mg/kg, iv for 1 min before administration of tracer injection by CT scan. It is filed as ADME, organism-based. To be noted: in vivo. The method in brief: as §1
A short description of data set [15]: Drug uptake in Sprague-Dawley rat brain striatum mGlr2 rich region assessed as decrease in drug accumulation pretreated with 4-(8-bromo-2-oxo-2,3-dihydro-1H-benzo[b][1,4]diazepin-4-yl)picolinonitrile at 0.2 mg/kg, iv for 20 min before administration of tracer injection by CT scan. It is filed as ADME, organism-based. The following applies: in vivo. The method in brief: as §1

The nature of data set [16]: Drug metabolism in Cynomolgus monkey plasma assessed as parent compound remaining pretreated with 4-(4-fluorophenyl)-5-((1-methyl-1H-pyrazol-3-yl)methoxy)picolinamide at 1 mg/kg, iv for 20 mins before administration of tracer injection measured after 120 mins by CT scan. Format: ADME, organism-based, Macaca fascicularis. The following applies: read-out: Stability. The method in brief: as §2

A short description of data set [17]: Drug uptake in Sprague-Dawley rat brain striatum mGlr2 rich region assessed as decrease in drug accumulation pretreated with 4-(8-bromo-2-oxo-2,3-dihydro-1H-benzo[b][1,4]diazepin-4-yl)picolinonitrile at 0.2 mg/kg, iv for 1 min before administration of tracer injection by CT scan. Format: ADME, organism-based. To be noted: in vivo. The method in brief: as §1

Data set [18] in a line: Drug uptake in Sprague-Dawley rat brain thalamus mGlr2 rich region assessed as decrease in drug accumulation pretreated with 4-(8-bromo-2-oxo-2,3-dihydro-1H-benzo[b][1,4]diazepin-4-yl)picolinonitrile at 0.2 mg/kg, iv for 20 min before administration of tracer injection by CT scan. It is filed as ADME, organism-based. The following applies: in vivo, pooled result: one value given for 4 cell lines, strains, targets or settings. The method in brief:
as §1

Data set [19] is described as follows: Drug uptake in Sprague-Dawley rat brain cerebellum mGlr2 rich region assessed as decrease in drug accumulation pretreated with 4-(8-bromo-2-oxo-2,3-dihydro-1H-benzo[b][1,4]diazepin-4-yl)picolinonitrile at 0.2 mg/kg, iv for 20 min before administration of tracer injection by CT scan. It is filed as ADME, organism-based. The following applies: in vivo. The method in brief: as §1

Data set [20] can be described thus: Permeability of the compound across blood brain barrier in Sprague-Dawley rat after 4 mins by CT scan. Format: ADME, tissue-based. The method in brief:
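Male Sprague–Dawley rats (285–421 g) under isoflurane (1.0–1.5%) in oxygen. [11C]tracer (63.0–87.3 MBq) given iv via tail-vein catheter. Dynamic PET ran 60 min from injection, followed by CT for anatomy and attenuation correction. Data were reconstructed by MLEM into 24 frames. Regional brain uptake was expressed as SUV time-activity curves.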

Data set [21] is described as follows: Drug uptake in Sprague-Dawley rat brain hippocampus mGlr2 rich region by CT scan. The following applies: in vivo. Format: ADME, tissue-based. An outline of the steps:
as §1

The nature of data set [22]: Drug uptake in Sprague-Dawley rat brain cortex mGlr2 rich region assessed as decrease in drug accumulation pretreated with 4-(4-fluorophenyl)-5-((1-methyl-1H-pyrazol-3-yl)methoxy)picolinamide at 0.5 mg/kg, iv for 1 min before administration of tracer injection by CT scan. Format: ADME, organism-based. The following applies: in vivo. An outline of the steps: as §1
Data set [23] can be described thus: Lipophilicity, LogD at pH 7.4 of the compound by shake flask method. Format: physicochemical. The following applies: buffer. The method in brief: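 Shake-flask method: 0.1 mg compound in n-octanol/PBS pH 7.4 (1.0 mL each), vortexed 1 min and shaken at 37 °C overnight. Each phase was quantified by HPLC peak area at 254 nm, and LogD = log(octanol/PBS). Run at least three times.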

The nature of data set [24]: Stability of the compound in rat liver microsome measured at 60 min. It is filed as ADME. The following applies: liver microsomes, read-out: Stability. The method in brief: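 Compound (1.5 μL of 1 mM DMSO stock) in PBS was preincubated at 37 °C, then Sprague–Dawley rat liver microsomes and NADPH (10 mM stock) were added. After 60 min at 37 °C, reactions were quenched with cold acetonitrile and analysed by HPLC against an internal standard. Stability = 60 min/0 min peak area × 100%; at least three repeats.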
In general terms: Microsomes from liver hold many membrane-bound enzymes, among them those of drug oxidation.

Data set [25] is described as follows: Stability of the compound in rat plasma measured at 60 min. The following applies: read-out: Stability. Format: ADME, cell-free. The method in brief:
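Compound (2.5 μL of 1 mM DMSO stock) was incubated in 100 μL rat serum at 37 °C for 60 min, then quenched with ice-cold acetonitrile and centrifuged. Supernatant was analysed by HPLC against an internal standard. Stability = peak area at 60 min / peak area at 0 min × 100%; at least three repeats.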

Data set [26] is described as follows: Permeability of the compound in Sprague-Dawley rat brain striatum at 1 to 30 mins by CT scan. Format: ADME, tissue-based. The following applies: time 1-30 min. An outline of the steps: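 Male Sprague–Dawley rats under isoflurane anaesthesia were injected iv via tail vein with the [11C] tracer (63.0–87.3 MBq). Dynamic PET ran for 60 min, reconstructed by MLEM, with a CT scan for attenuation correction. Striatal SUV time-activity curves were derived, and images were summed over 1–30 min.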

The target in data set [27] is T1, Metabotropic glutamate receptor 2 (Homo sapiens, UniProt Q14416). Description: Binding affinity to human recombinant mGlur2 assessed as inhibition constant by cAMP Glosensor assay.
Target sequence in this assay (Q14416 whole entry): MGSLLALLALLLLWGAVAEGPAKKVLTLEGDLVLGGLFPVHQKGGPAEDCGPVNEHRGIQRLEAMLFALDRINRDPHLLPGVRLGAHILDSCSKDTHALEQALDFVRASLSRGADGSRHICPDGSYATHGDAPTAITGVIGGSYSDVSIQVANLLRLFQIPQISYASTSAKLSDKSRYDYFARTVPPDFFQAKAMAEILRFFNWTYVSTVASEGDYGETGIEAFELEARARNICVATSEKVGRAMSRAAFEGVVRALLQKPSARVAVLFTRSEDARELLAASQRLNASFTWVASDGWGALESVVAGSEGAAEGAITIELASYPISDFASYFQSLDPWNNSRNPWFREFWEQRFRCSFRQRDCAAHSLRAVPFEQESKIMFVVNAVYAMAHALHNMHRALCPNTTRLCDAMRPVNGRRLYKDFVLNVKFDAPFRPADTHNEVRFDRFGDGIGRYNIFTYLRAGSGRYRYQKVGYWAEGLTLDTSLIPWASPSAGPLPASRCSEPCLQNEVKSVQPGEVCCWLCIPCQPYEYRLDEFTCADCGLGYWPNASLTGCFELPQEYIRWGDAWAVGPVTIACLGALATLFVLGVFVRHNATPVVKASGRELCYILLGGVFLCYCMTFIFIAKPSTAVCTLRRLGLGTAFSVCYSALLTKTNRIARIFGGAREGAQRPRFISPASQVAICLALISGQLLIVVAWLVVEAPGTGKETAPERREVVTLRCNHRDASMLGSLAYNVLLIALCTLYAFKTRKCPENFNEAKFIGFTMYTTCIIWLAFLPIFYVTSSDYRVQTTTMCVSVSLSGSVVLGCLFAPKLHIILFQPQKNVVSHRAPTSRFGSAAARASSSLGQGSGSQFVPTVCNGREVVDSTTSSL
For data set [28], the target named is T1, Metabotropic glutamate receptor 2. The data set can be described thus: Negative allosteric modulation activity at human recombinant mGlur2 at 30 nM by cAMP Glosensor assay. It is filed as functional. To be noted: filed as negative allosteric modulator. An outline of the steps:
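Flp-In T-REx-293 cells with tetracycline-inducible mGluR2 (induced with 1 μg/mL tetracycline) were transfected with pGloSensor-21F and plated at 15,000 cells/well in BME with 1% dialyzed FBS. Split-luciferase cAMP read-out was taken with 0.1 μM isoproterenol and increasing L-glutamate. Glutamate curves were fitted to an allosteric operational model; three independent assays in triplicate.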
Target sequence in this assay (Q14416 19-872 limits assumed): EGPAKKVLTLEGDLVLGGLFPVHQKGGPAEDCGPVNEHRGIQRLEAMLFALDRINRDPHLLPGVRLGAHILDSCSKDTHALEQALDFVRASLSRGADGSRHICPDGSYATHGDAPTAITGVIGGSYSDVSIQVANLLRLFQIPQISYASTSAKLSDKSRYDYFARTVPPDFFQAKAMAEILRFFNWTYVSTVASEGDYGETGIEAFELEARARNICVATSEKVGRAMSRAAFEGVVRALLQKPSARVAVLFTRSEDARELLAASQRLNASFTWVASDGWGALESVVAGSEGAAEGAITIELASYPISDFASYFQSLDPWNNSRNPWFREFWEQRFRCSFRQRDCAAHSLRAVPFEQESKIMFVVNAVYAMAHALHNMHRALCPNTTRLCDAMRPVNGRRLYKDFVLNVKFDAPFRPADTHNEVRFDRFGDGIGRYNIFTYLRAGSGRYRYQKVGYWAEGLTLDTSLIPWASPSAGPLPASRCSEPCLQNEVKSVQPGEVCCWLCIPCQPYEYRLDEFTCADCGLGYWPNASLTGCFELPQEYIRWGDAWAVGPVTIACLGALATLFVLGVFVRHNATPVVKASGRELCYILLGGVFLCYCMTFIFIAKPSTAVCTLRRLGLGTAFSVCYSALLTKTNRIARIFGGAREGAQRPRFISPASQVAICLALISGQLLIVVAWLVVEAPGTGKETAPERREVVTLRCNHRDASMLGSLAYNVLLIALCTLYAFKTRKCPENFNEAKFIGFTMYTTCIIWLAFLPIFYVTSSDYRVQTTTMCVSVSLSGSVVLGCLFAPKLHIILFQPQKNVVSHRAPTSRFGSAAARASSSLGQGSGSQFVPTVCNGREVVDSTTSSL

Structures are written as SMILES. pKi: −log10 of the molar value. Activity calls are given as the source filed them. The rule behind the calls is not given here.

One may read the logD as the decadic logarithm of the distribution of all forms, ionised or not, between an organic phase and buffer at a given pH. As a reminder, the pKi is the Ki on a negative log10 scale, so that one unit is a factor of ten.

For `CC1(C)CCc2c(-c3ccc(O[11CH3])cc3F)cc(C(N)=O)nc2O1`, the Drug uptake result in [1] was “Active”; in data set [2], 39.6%; in [3], “Active”; in [4], “Active”; in data set [5] it was 22.4%; in [6], 39.6%. In addition, the Drug uptake in data set [7] is listed as 42.6%; in data set [9] it was 41.7%; in data set [11], 17.1%; in data set [12], “Active”; in [13] it was “Active”; in data set [14], 41.7%. Also, the Drug uptake in data set [15] is given as 11.1%; in data set [17], 41.7%; in data set [18] it was 12.7%; in [19], 15.2%; in data set [21], “Active”; in data set [22] it was 38.5%. Besides, the remaining at 20 min stood at 53% in [8] and 24.8% in data set [16]. For the same molecule, the Retention_time in data set [10] was found to be 2 min. The molecule further gave an SUV in [20] of 7.5.
In data set [23], `COc1ccc(-c2cc(C(N)=O)nc3c2CCC(C)(C)O3)c(F)c1` gave a logD of 2.94. Moreover, the remaining at 1 h in [24] was determined as 47.8%; in data set [25], 94.5%.
`[11CH3]Oc1cc(CN2CCc3c(-c4ccc(F)cc4F)cc(C(N)=O)nc3C2)ccn1` yielded an SUVmax in data set [26] of 1.7.
`Cn1ccc(COc2cnc(C(N)=O)cc2-c2ccc(O[11CH3])cc2F)n1` showed an SUVmax in data set [26] of 1.2.
In data set [23], `CC1(C)CCc2c(-c3ccc(F)cc3F)cc(C(N)=O)nc2O1` displayed a logD of 2.81. The remaining at 1 h amounted to 94.5% in data set [24] and 95.3% in data set [25]. The pKi in data set [27] is 7.23. Moreover, the result in data set [28] was Active.
